Calb biofilm kill: mixtures killing C. albicans biofilm. C. albicans biofilm persisters + clotrimazole, fluorescence viability; primary screen in compound mixtures of four per well. inhibition, % at 7.6 µM. actives 0.02% (n = 120,000);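 active means inhibition above 30.3% in the primary screen of four-compound pools, then above 30% when the compound was retested; inconclusive means passed the primary limit but could not be retested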;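 further: compounds exposed to preformed 24 h biofilms for 48 h; 0% = untreated biofilm control and 100% = clotrimazole plus chlorhexidine kill blank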
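Probe or stimulus – Clotrimazole 50 µg/mL co-treatment · System – C. albicans biofilms · Schedule – 24 h biofilm formation, then 48 h compound exposure, 37 °C · Evaluation – percent inhibition of biofilm viability · Technique – 2-h Alamar Blue fluorescence, 535/590 nm excitation/emission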
ROMK primary: modulators of human ROMK potassium channel; P48048; Tet-inducible ROMK, thallium flux fluorescence; actives lie on both sides; B-score at 10 µM; actives 2% (n = 130,000); AID 1918;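 active means signal ratio slope over the read window, or its plate-corrected B-score, at least 3 SD from the plate mean, either direction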;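 further: B-score of the F/F0 ratio slope over 7 to 12 s after thallium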
Target sequence (P48048 whole entry, looked up): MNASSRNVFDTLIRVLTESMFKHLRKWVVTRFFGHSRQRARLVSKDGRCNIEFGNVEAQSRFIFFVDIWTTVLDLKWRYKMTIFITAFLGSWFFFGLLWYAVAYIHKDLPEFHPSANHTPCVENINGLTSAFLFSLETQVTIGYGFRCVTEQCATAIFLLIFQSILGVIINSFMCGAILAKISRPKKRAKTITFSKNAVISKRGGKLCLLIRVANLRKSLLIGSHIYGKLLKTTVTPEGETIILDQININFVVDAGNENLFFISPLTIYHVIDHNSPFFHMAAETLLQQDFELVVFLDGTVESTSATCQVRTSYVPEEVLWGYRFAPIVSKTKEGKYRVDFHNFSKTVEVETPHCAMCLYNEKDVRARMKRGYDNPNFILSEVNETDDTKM
ROMK retest: confirmation of human ROMK potassium channel modulators; shares compounds with ROMK primary; ROMK thallium flux, fluorescence ratio; stronger effect = lower value; normalized thallium flux (F/F0 slope) at 10 µM; actives 54% (n = 3,000);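 active means Flux at 10 µM at least 3 SD below or above vehicle control mean in one or both replicates; inconclusive means no clear call, values can overlap the other calls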
Active calls of the source: *; ? = inconclusive; · = no result shown. This excerpt belongs to a sample that is enriched for hits.

SMILES	Calb biofilm kill	ROMK primary	ROMK retest
NC(=O)COc1ccc(/C=N/NS(=O)(=O)c2ccccc2)cc1	20	0.65	·
CC(C)N1CCC(N2CCN(Cc3ccc(-c4ccccc4Cl)o3)CC2CCO)CC1 (stereo unspecified)	5	·	·
O=c1c2ccccc2nc(-c2ccccc2Cl)n1O	11	2.8*	0.071
Cc1cc(C)nc(SCc2ccc(C(=O)N/N=C/c3ccccn3)cc2)n1	3	-13*	0.085
COc1ccc(C(=O)Cn2c(N3CCCCC3)nc3c2c(=O)n(C)c(=O)n3C)cc1OC	·	0.015	·
O=c1c2ccccc2[nH]c(=S)n1CCN1CCc2ccccc2C1	20	·	·
O=C(Cc1cccs1)N1CCC(c2nc3c(nnn3Cc3ccccc3Cl)c(=O)[nH]2)CC1	·	-0.43	·
CN(C)CCCN(C(=O)COc1ccccc1)c1nc2c(F)cccc2s1	10	-0.34	·
CCCC(c1nnnn1C(C)(C)C)N1CCN(c2ccccc2)CC1 (stereo unspecified)	18	-13*	0.083
O=C(NCCN1CCOCC1)c1ccc2c(c1)N(Cc1ccccc1F)C(=O)c1ccccc1S2	15	-1	·
CCOC(=O)c1cc(-c2ccccc2)n(CC(=O)Nc2cccc(OC)c2)c1C	15	-4.8*	0.079
Cc1cc(NC(=O)CSc2nc3ccccc3c(=O)n2Cc2ccccc2)no1	·	1	·
N#C/C(=C\c1cccs1)C(=O)Nc1ccccn1	23	·	·
Cc1cc(C)nc(/N=C2\NC(=O)CC(C(=O)O)N2c2ccc(Cl)cc2)n1 (stereo unspecified)	·	·	0.082
COc1ccc(/C=C/C(=O)c2ccccc2)c(OC)c1	-9	-0.063	·
N/C(=N\c1nc(CSc2ccccn2)cc(=O)[nH]1)Nc1ccc(Cl)cc1Cl	21	·	·
O=C(CCl)Nc1cccc(Oc2ccccc2)c1	15	-4.8*	?
CC(C)CNC(=O)N1c2ccccc2Sc2ccccc21	15	·	·
COc1ccc(C2=NN(C(=O)CCC(=O)O)C(c3cccs3)C2)cc1 (stereo unspecified)	16	-3.5*	0.075
N#CC1=C(N)C(C#N)(C#N)C(c2cccnc2)C2CN(C(=O)OCc3ccccc3)CC=C12 (stereo unspecified)	7	·	·
COc1ccc(NC(=O)Cn2nnc3ccccc32)c([N+](=O)[O-])c1	11	-0.21	·
Cc1c(C(=O)O)cccc1-c1ccc(/C=C2/NC(=O)N(c3ccccc3)C2=O)o1	24	0.27	·
C(#Cc1ccccc1)C[N+]1(CC#Cc2cccc3ccccc23)CCOCC1	45*	-2.4*	0.068*
O=C(NCCc1c[nH]c2ccccc12)/C(=C/c1ccco1)NC(=O)c1ccco1	8	2.3*	0.088
CON1C(=O)C(=O)N(OC)C2CCCCC21 (stereo unspecified)	·	·	?
SMILES	Calb biofilm kill	ROMK primary	ROMK retest
COc1ccc(C(=O)NCCCc2nc3ccccc3n2Cc2cc(C)ccc2C)cc1OC	0	-0.23	·
NCCc1c(-c2ccccc2)n(-c2ccccc2)c2ccccc12	13	-3.4*	0.061*
N#Cc1cc(C(=O)c2ccccc2O)cn(-c2nccs2)c1=O	19	-8.4*	0.025*
CC(C)/C=N\NC(=O)CCCCC(=O)N/N=C/C(C)C	19	·	0.082
O=C(CCCc1ccccc1)N1CCc2ccccc21	·	-0.17	·
COc1ccc(NC(=O)CCCN2C(=O)/C(=C\c3ccco3)SC2=S)cc1	16	-0.5	·
O=C(NNC(=O)c1sccc1-n1cccc1)c1cccs1	-24	-0.092	·
Cn1c(=O)c2c(nc(CN3CCN(C(=O)c4ccco4)CC3)n2Cc2ccccc2)n(C)c1=O	·	0.45	·
COc1ccc(CCC(C)NC2C3CC4CC(C3)CC2C4)cc1 (stereo unspecified)	·	·	0.057*
COc1cc(/C=C(/Sc2nnc(-c3ccc(F)cc3)o2)C(=O)O)ccc1OC(F)F	2	-11*	0.077
COCCCNC(=O)c1cc(Sc2ccc(F)cc2)nc2ccccc12	10	-0.76	·
O=C(Nc1ccc(Cl)cc1)N1CCCN(Cc2ccc(F)cc2)C1	·	-2.7*	0.056*
CC1=NNC(=O)C1CC(=O)N/N=C(\C)c1cccs1 (stereo unspecified)	11	-0.25	·
CC(=O)Nc1ccc(S(=O)(=O)N2CCN(C34CC5CC(CC(C5)C3)C4)CC2)cc1	·	-0.82	·
COc1ccc(C(=O)CCC(=O)O)c(C)c1	·	4.3*	0.083
CC1(C)C2CCC1(C)C(NC(=O)/C=C/c1ccccc1)C2 (stereo unspecified)	6	0.084	·
COc1ccc(N2CCN(c3ncnc4c3[nH]c3ccccc34)CC2)cc1	·	1.6	·
CCN(CC)c1ccc(C=C(c2nnnn2-c2ccc(C)cc2)c2nnnn2-c2ccc(C)cc2)cc1	-1	·	·
CN1CCN(Cc2c(O)ccc3cc(-c4ccccn4)c(=O)oc23)CC1	29	-3.3*	0.059*
CCC(=O)NC1(C(F)(F)F)C(=O)Nc2c1c(=O)[nH]c(=O)n2Cc1ccco1 (stereo unspecified)	·	0.86	·
N#C/C(=C\c1ccncc1)c1nc2c(s1)CCCC2	-3	-2*	0.063*
Cc1oc(-c2ccccc2F)nc1CN1CCC(C(=O)NCCC2=CCCCC2)CC1	·	-5.4*	0.056*
O=C(O)CCCCCCNS(=O)(=O)c1ccccc1	·	-0.25	·
O=C(Nc1cc(S(=O)(=O)N2CCOCC2)ccc1N1CCOCC1)c1cccc(S(=O)(=O)N2CCCCC2)c1	14	·	·
Cc1cccn2c(=O)c(C=O)c(N3CC(C)OC(C)C3)nc12 (stereo unspecified)	25	-0.27	·
SMILES	Calb biofilm kill	ROMK primary	ROMK retest
O=C(NCC(=O)N(c1cccnc1)C(C(=O)NC1CCCC1)c1ccccc1)c1ccco1 (stereo unspecified)	21	·	·
CCOC(=O)N1CCN(Cc2nc(Cc3cccc(F)c3)no2)CC1	8	0.96	·
Cc1[nH]n(-c2ccc(Br)cc2)c(=O)c1C=Nc1ccc(S(=O)(=O)Nc2nccs2)cc1	10	·	0.086
COc1ccc(N=Cc2c(O)ccc3ccccc23)cc1	7	-2.8	·
Cc1cccc(OCCCCCNCCO)c1	·	-0.0035	·
C=CCc1cc(Cl)ccc1OCCCNC(C)CC (stereo unspecified)	12	-2.6*	0.051*
CCCCN(C)S(=O)(=O)c1ccc(C(=O)N(CCN(C)C)c2nc3ccc(C)cc3s2)cc1	2	-0.11	·
O=C(NCc1ccc[n+](CCCCS(=O)(=O)[O-])c1)c1ccc(OC(F)F)cc1	14	1.4	·
OC(C#CCCN1CCCCC1)(c1ccccc1)C1CCCCC1 (stereo unspecified)	24	·	0.062*
COc1ccc2cc(Br)ccc2c1CC(=O)NC1CC(C)(C)NC(C)(C)C1	·	-2.9*	0.067*
COc1ccc(C(=O)NNC2=C(C(=O)C(F)(F)F)CCC2)cc1	25	·	·
CCOc1ccc(/C=C2\SC(=S)N(N3C(=O)C4CC4C3=O)C2=O)cc1 (stereo unspecified)	0	0.58	·
Cn1cccc1/C=C1\SC(=Nc2cccc(O)c2)NC1=O	13	-2.3*	0.075
NS(=O)(=O)c1ccc(Oc2ccc(S(N)(=O)=O)cc2)cc1	20	0.44	·
NC1=NC(=Nc2cccc(S(N)(=O)=O)c2)c2ccccc21	27	·	·
c1ccc2c(c1)nc1n2CC2CON(C3CCCCC3)C12 (stereo unspecified)	2	·	·
O=C(/C(=C/c1ccc(Cl)cc1)c1nc2ccccc2[nH]1)c1cccs1	·	-5.4*	0.057*
CC(C)CCN(C)C1CCN(S(=O)(=O)c2cccc(C(F)(F)F)c2)CC1	·	-2.9*	0.072
